# Screens: PubChem, several laboratories
# KLK7 zymogen act: activators of human kallikrein-7 zymogen. purified proKLK7, EDANS-DABCYL substrate fluorescence; 100% is mature enzyme control, 0% vehicle. P49862. activation, % at 7 µM. hit rate 0.9% among 370,000;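 active = activation above the mean of all tested compounds plus 3 SD, computed per campaign excluding outliers beyond control limits, cut at about 13% in these data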
# Target sequence (P49862 whole entry, looked up): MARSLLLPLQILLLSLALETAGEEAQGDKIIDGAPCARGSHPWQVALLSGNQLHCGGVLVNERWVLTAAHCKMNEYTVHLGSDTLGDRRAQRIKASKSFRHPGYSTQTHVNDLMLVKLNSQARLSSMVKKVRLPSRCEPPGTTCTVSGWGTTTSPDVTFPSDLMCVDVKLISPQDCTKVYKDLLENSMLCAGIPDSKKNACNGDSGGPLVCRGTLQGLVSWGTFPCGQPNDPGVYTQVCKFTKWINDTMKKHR
# RanGTP-Imp inh: disruptors of Ran-importin-beta complex formation – biochemical, FRET, CFP-Ran, YFP-importin-beta, homogeneous, primary screen; inhibition, % (concentration not given with the values); hit rate 1.1% among 300,000; cell-free CFP-Ran/YFP-importin-beta FRET ratio; AID 2216;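 active = more than half of the replicate wells show a fall in the fluorescence ratio signal beyond about 16%, limit read from the data, passing the limit was not always enough; inconclusive = exactly half of the replicate wells pass the set limit; inactive = fewer than half of replicates pass the limit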;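 also: 0% = DMSO wells and 100% = Ran loaded with GDP instead of GTP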
# Runt-CBFb FRET: blocks binding of human RUNX1 Runt domain to CBFb | inhibition, % at 20 µM | Q01196+Q13951 | AID 1496 | Cerulean-Runt/Venus-CBFb FRET ratio 530/480, 1 h | hit rate 0.46% among 220,000;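 active = inhibition over about 50% at 20 µM in the single-dose screen, limit read from the data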;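 also: 0% = DMSO wells and 100% = excess unlabeled CBFb competitor control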
#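 Measured by: fluorescence energy transfer, 422 nm excitation, 530/480 nm emission; Assay system: Cerulean-Runt domain; Medium: Tris pH 7.5 buffer with BSA; Measure: loss of energy transfer signal; Controls: 5 µM unlabeled CBFb as full-inhibition high control; Incubation: protein complex preformed 1 h, compound exposure 1 h, room temperature, dark.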
# Runt-SMMHC FRET: blocks binding of human RUNX1 Runt domain to CBFb-SMMHC; Q01196+Q13951; Cerulean-Runt/Venus-CBFb-SMMHC FRET ratio 530/480, 1 h; inhibition, % at 20 µM; hit rate 0.74% among 220,000; AID 1434;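 active = mean inhibition across duplicate retests at 20 µM reaching about 50%, limit read from the data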;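 also: 0% = DMSO wells and 100% = wells with excess untagged CBFb-SMMHC; inhibitors lower the FRET ratio by blocking Runt binding to CBFb-SMMHC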
# Wee1 stabilizer: inhibitors of human Wee1 degradation; hit rate 1.2% among 220,000; AID 1321; P30291; HeLa Luc-Wee1K328M stability, luciferase luminescence; 100% = proteasome inhibitor MG132 effect; reporter increase, % at 5 µM;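 active = activation above the mean of all tested compounds plus 3 SD, set per screening run, cut at about 8.8% in these data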;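 also: cells exposed to compound for 20 h before luminescence read; 0% = DMSO alone and 100% = MG132 at 30 µM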
# AI-2 QS mod: modulators of Vibrio harveyi AI-2 quorum sensing system; activity change, % at 7.5 µM; hit rate 0.4% among 300,000; AID 2094; Vibrio harveyi JMH597 AI-2 luminescence/OD600 ratio, 9 h; hits give low values; strain lacks LuxN and CqsS sensors; 0 = neutral-control median; in the data active = activity change below about -75%, passing the limit was not always enough; inconclusive = no clear call, values can overlap the other calls;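 also: luminescence divided by OD600 gain over 9 h not by final OD600 alone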
# KLK7 act conf: proKLK7 activation, confirmation | shares compounds with KLK7 zymogen act | purified proKLK7, EDANS-DABCYL substrate fluorescence; scaled: vehicle 0, mature enzyme 100 | activation, % at 7 µM | hit rate 68% among 3,200 | AID 686949;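 active = activation, as change over the incubation, above the mean of all tested compounds plus 3 SD, cut at about 13% in these data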
# EDANS-DABCYL int: optically interferes with EDANS-DABCYL signal, flagging KLK7 hits; activation, % at 7 µM; shares compounds with KLK7 zymogen act; EDANS-DABCYL substrate fluorescence interference, no enzyme, 4 h; solvent 0%, active enzyme control 100%; hit rate 80% among 3,200;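 active = activation above the all-compound mean plus 3 SD, ignoring values outside control-based bounds, cut at about 4.8% in these data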;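 also: value is the 4 h activation minus the activation read at time zero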
# EDANS interf: counter-screen for kallikrein-7 activators: EDANS-DABCYL interference, dose response; shares compounds with KLK7 zymogen act; EDANS-DABCYL peptide fluorescence interference, no enzyme; EC50, µM; hit rate 20% among 250;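 active = compounds that raise the fluorescence signal in this interference counterscreen, with EC50 at or below 10 µM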;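 also: intact quenched peptide substrate alone read at 355 nm excitation and 520 nm emission; signal is fluorescence gain from T0 to T4 after four hours at room temperature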
# Numbers without * were called inactive; ? = inconclusive; / = no result given. Only some compounds are listed: those with a hit (about 2.9% of all), similar ones and a draw of the others.
SMILES,KLK7 zymogen act,RanGTP-Imp inh,Runt-CBFb FRET,Runt-SMMHC FRET,Wee1 stabilizer,AI-2 QS mod,KLK7 act conf,EDANS-DABCYL int,others
O=C(N/N=C/c1ccsc1)c1cc(-c2cccs2)nc2ccccc12,-17.1,-0.4,-2.1,2.6,3.3,7.1,/,/,
Nc1ccc(NC(=O)NC2CCCCC2)cc1,0.5,1.4,0.2,-1.6,-0.4,10.9,/,/,
COc1ccc(-c2cc(C(=O)OCC(=O)N(C)C)c3ccccc3n2)cc1,50.4*,-1.9,-3.7,0.2,-2.0,22.4,38.7*,42.6*,
CN(C)C(=O)c1cccc(-c2ccc3nncn3c2)c1,1.0,/,/,/,/,/,/,/,
CC(C)CN(CC(C)C)C(=O)c1cc2c(=O)n3ccccc3nc2s1,22.1*,0.2,/,/,/,9.4,-77.6,-69.3,
CN1C=CC2=C(C#N)C(N)C(C#N)(C#N)[C@H](c3ccccc3)[C@H]2C1 (some centres not stated),38.9*,64.1*,66.4*,79.4*,1.3,32.3,22.0*,18.1*,EDANS interf=>69.5
Cc1c(O)cc2n(c1=O)-c1ccccc1C2(C)C,-0.3,-1.3,-1.6,-4.7,-2.4,28.5,/,/,
Cc1ccc2nc(NCC(N)=O)nc(-c3ccccc3)c2c1,29.9*,19.9*,23.8,46.6,0.7,3.2,22.0*,33.6*,
CC(C)C1Oc2cc3oc(=O)ccc3cc2C1=O (configuration not stated),35.1*,?,1.5,4.7,-1.6,7.5,29.0*,27.1*,
CCN1CCC(NC(=O)Nc2ccccc2C(=O)OC)CC1,-1.0,0.4,1.7,2.2,-2.1,5.1,/,/,
COc1cccc(CN(C)[C@H]2C[C@H]3c4[nH]c5ccccc5c4CCN3C[C@H]2[C@H](C)O)c1OC,2.6,/,/,/,/,/,/,/,
Cc1cccc(-n2c3nc(=O)[nH]c(=O)c-3cc3c(C)nn(-c4ccccc4)c32)c1C,13.6*,2.9,17.0,31.2,2.6,18.0,46.0*,58.0*,
CC(=O)Nc1nonc1NC(C)=O,0.4,-0.4,-2.0,2.9,-0.6,2.8,/,/,
CCC(C)NC(=O)c1cc2c(=O)n3ccccc3nc2s1 (configuration not stated),66.1*,-1.1,/,/,/,11.2,60.7*,69.8*,
COCCn1c(SCC#N)nnc1-c1ccccc1O,0.8,3.5,0.4,6.9,-0.2,28.2,/,/,
CCC(C)Nc1nc(C)nc2c1nnn2Cc1ccccc1 (configuration not stated),0.2,/,/,/,/,/,/,/,
CCOc1ccc(OCC)c(NC(=O)C2CCN(S(=O)(=O)c3cccnc3)CC2)c1,-0.3,0.1,1.3,-0.3,6.5,5.9,/,/,
CCN(CC)C(=O)[C@H]1C[C@H](CC(=O)NCc2ccco2)C(=O)N2CCc3c([nH]c4cc(-c5ccco5)ccc34)[C@]12C,111.8*,/,/,/,/,/,44.0*,50.8*,
Cc1cc(C)c2c(ccc3ccccc32)n1,0.8,/,/,/,/,/,/,/,
COc1ccc(OC)c(/C=N/NC(=O)C(=O)N2CCCC2)c1,59.1*,2.3,-0.6,0.2,2.7,16.9,47.9*,46.2*,
Cc1ccc(-c2cn3cccnc3n2)cc1NC(=O)c1cccs1,33.0*,2.9,2.9,-4.3,0.3,5.8,35.2*,39.0*,
COc1cc(OC)cc(C(=O)Nc2cc(-c3cn4cccnc4n3)ccc2C)c1,13.6*,?,-3.9,2.1,-1.3,31.8,-92.2,-83.2,
O=C1CC(N(O)c2ccccc2)C(=O)N1c1cc(Cl)cc(Cl)c1 (configuration not stated),47.8*,-2.8,1.7,-6.1,3.8,-2.3,645.3*,616.9*,
O=C(c1ccco1)N1C(=O)c2cccc3cccc1c23,35.1*,/,-1.6,-5.9,3.9,/,87.0*,89.7*,
Cc1nc2cc(NC(=O)N3CCN(c4ccccn4)CC3)ccc2o1,0.6,-3.1,1.0,-2.1,-0.7,1.5,/,/,
SMILES,KLK7 zymogen act,RanGTP-Imp inh,Runt-CBFb FRET,Runt-SMMHC FRET,Wee1 stabilizer,AI-2 QS mod,KLK7 act conf,EDANS-DABCYL int,others
O=c1[nH]c(N2CCOCC2)cc2ccccc12,34.1*,1.2,/,/,/,1.0,19.6*,-7.4,EDANS interf=>69.6
COc1ccc(/C=C/C(=O)NC(=S)Nc2ccc(S(N)(=O)=O)cc2)cc1OC,19.3*,2.1,/,/,/,7.1,12.8*,17.2*,
CCc1cc(=O)oc2c3c(cc(OCC(=O)NCc4ccncc4)c12)OC(C)(C)CC3,6.2,0.7,/,/,/,31.6,/,/,
CCN(CC)CCNC(=O)c1cc2c(=O)n(C)c3ccccc3c2s1,26.7*,8.4,/,/,/,6.6,-10.0,-18.0,
COC(=O)[C@]12C=CCN1[C@@H](c1ccc(OC)c(OC)c1)c1c(c3ccccc3n1S(=O)(=O)c1ccc(C)cc1)C2,-1.9,/,/,/,/,/,/,/,
COc1ccc(OC)c(/C=N/NC(=O)CCc2c(C)n[nH]c2C)c1,16.8*,2.2,3.7,2.6,-0.8,11.6,32.3*,35.4*,
C#CCOCCOCCOCCNc1nc(N2CCN(C(=O)[C@H](CCCCN)n3cc([C@@H](N)C(C)CC)nn3)CC2)nc(N2CCN(C(=O)[C@H](CCCCN)n3cc([C@@H](N)CC(C)C)nn3)CC2)n1 (some centres not stated),0.5,2.6,-1.1,3.5,1.3,7.7,/,/,
COC(=O)C1Cc2c([nH]c3ccccc23)CN1 (configuration not stated),18.6*,-1.0,-2.6,-2.7,1.2,12.6,10.6,8.9*,
O=[n+]1cc(-c2cc3ccccc3o2)n([O-])c2c1CCCC2,14.9*,1.8,4.3,11.4,/,23.2,12.4,17.8*,
CN1CCN(C(=O)c2ccc(-c3cnc4cccnn34)cc2)CC1,67.5*,/,/,/,/,/,69.4*,70.3*,
O=C(COC(=O)Cc1ccc(Cl)cc1)Nc1ccc2[nH]c(=O)[nH]c2c1,-0.4,?,/,/,/,-1.8,/,/,
CC1(C)Oc2ccc(C(=O)NC3CCCC3)cc2NC1=O,-0.7,/,/,/,/,/,/,/,
O=C(C=Cc1ccco1)c1cc(Cl)ccc1O,35.3*,/,/,/,/,/,-0.1,1.4,
O=C(Nc1nccs1)c1ccccc1Br,0.3,1.5,/,/,/,-3.8,/,/,
CCN(CC)c1ccc2c(C)c(CO)c(=O)oc2c1,50.3*,131.5*,20.8,85.9*,0.6,28.3,50.6*,36.0*,EDANS interf=>69.5
Cc1ccc(S(=O)(=O)c2nc(Nc3ccccc3)sc2Cl)cc1,0.5,0.7,1.8,3.4,-1.7,12.0,/,/,
C=C(C)Cn1c2ccc(NC(=O)NCc3ccc(F)cc3)cc2c(=O)n1C,29.7*,/,/,/,/,/,9.5,14.6*,
